Test results from ChEMBL document CHEMBL4270574, “Methotrexate prodrugs sensitive to reactive oxygen species for the improved treatment of rheumatoid arthritis” (Eur J Med Chem, 2018).
Converted amounts (≈) assume the structure as drawn. Values belong to the compound of their own block, whether it stands above or below them. The source made the active and inactive calls. The calls are words filed in the database; no cut-off is given here.

How the values were obtained:
[1] = Chemical stability in 20% DMSO/PBS at 100 uM at 37 degC after 60 mins in presence of 10 mM H2O2 by RP-UPLC-MS analysis; type: physicochemical; settings: buffer, 1 h
How it was run: (§1)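 Prodrug at 100 µM in 20% DMSO/PBS (pH 7.4) with diclofenac internal standard was incubated at 37 °C with shaking, with H2O2 at 0.25–10 mM or PBS only (stability control). Samples were taken from 5 min to 24 h. Percent remaining compound and MTX formation were read by RP-UPLC at 306 nm. Runs were in triplicate and t1/2 is given ± SD.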

[2] = Chemical stability in 20% DMSO/PBS at 100 uM at 37 degC after 60 mins in absence of H2O2 by RP-UPLC-MS analysis; type: physicochemical; settings: buffer, 1 h; how it was run: as §1
[3] = tested on: Mus musculus; assay: Toxicity in DBA/1J mouse model of collagen-induced arthritis inflammation assessed as reduction in body weight at 7 mg/kg, ip administered daily for 14 days starting from day 27 post disease onset; type: organism-based; settings: in vivo, 336 h
[4] = tested on: Mus musculus; assay: Anti-arthritic activity in DBA/1J mouse model of collagen-induced arthritis inflammation assessed as reduction in fore limb swelling at 7 mg/kg, ip administered daily for 14 days starting from day 27 post disease onset and measured 3 times per week from day 18 to 40 […]; type: functional, organism-based
How it was run: (§2)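 Male DBA/1J mice (8–9 weeks) were immunized intradermally near the tail base with 100 µg chicken type II collagen in CFA on day -1, with a 50 µg boost on day 21. From day 27 they received daily i.p. dosing in 2% DMSO/PBS for 14 days (n = 8/group). Blinded scoring ran three times weekly, day 18–40, at 0–15 per limb (maximum 60). Mice scoring above 45 were removed. Results are mean ± SEM, tested by one-tailed Mann–Whitney.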

[5] = tested on: Mus musculus; assay: Toxicity in DBA/1J mouse model of collagen-induced arthritis inflammation assessed as reduction in body weight at 8.3 mg/kg, ip administered daily for 14 days starting from day 27 post disease onset; type: organism-based; settings: in vivo, 336 h
[6] = Half life in 20% DMSO/PBS at 100 uM at 37 degC at pH 7.4 by RP-UPLC-MS analysis; type: physicochemical; how it was run: as §1
[7] = Chemical stability in pH 7.4 PBS buffer after 24 hrs by RP-UPLC-MS analysis; type: physicochemical; settings: pH 7.4, 24 h; how it was run: as §1
[8] = Prodrug activation in 20% DMSO/PBS assessed as 0.5 mM H2O2-mediated methotrexate formation by measuring prodrug half life at 100 uM at 37 degC, pH 7.4 by RP-UPLC-MS analysis; type: physicochemical; settings: buffer, pH 7.4, 100 µM; how it was run: as §1
[9] = Half life in human plasma at 37 degC at pH 7.4 by RP-UPLC-MS analysis; type: ADME, cell-free
How it was run: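 Reconstituted freeze-dried human plasma was diluted 1:1 with PBS (pH 7.4) and preincubated for 10 min at 37 °C. Compound was added from a 1 mg/mL DMSO stock and incubated at 37 °C. Samples at 0, 0.5, 1, 2, 4 and 8 h were quenched in ice-cold MeCN, centrifuged, and the supernatant analyzed by RP-UPLC-MS. t1/2 is from triplicates ± SD.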

[10] = tested on: Mus musculus; assay: Anti-arthritic activity in DBA/1J mouse model of collagen-induced arthritis inflammation assessed as reduction in fore limb swelling at 8.3 mg/kg, ip administered daily for 14 days starting from day 27 post disease onset and measured 3 times per week from day 18 to 40 […]; type: functional, organism-based; how it was run: as §2
[11] = Apparent intrinsic clearance in human liver microsomes at 37 degC at pH 7.4 by RP-UPLC-MS analysis; type: ADME, microsome; settings: read-out: CLH(app)
How it was run: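 Pooled human liver microsomes in PBS were preincubated for 10 min at 37 °C. Compound was added from a 10 mM DMSO stock, then NADPH from a 30 mM stock, with a no-NADPH control. Aliquots taken at 0–40 min were quenched in ice-cold MeCN, centrifuged and analyzed by UPLC-MS. CL'int was derived from the in vitro t1/2 scaled by 45 mg microsomes/g liver and 20 g liver/kg body weight.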

[12] = Prodrug activation in 20% DMSO/PBS assessed as 5 mM H2O2-mediated methotrexate formation by measuring prodrug half life at 100 uM at 37 degC, pH 7.4 by RP-UPLC-MS analysis; type: physicochemical; settings: buffer, pH 7.4, 100 µM; how it was run: as §1
[13] = Thermodynamic solubility in pH 7.4 PBS buffer at 2 mg sonicated for 10 mins followed by incubation at 20 degC for 15 hrs by RP-UPLC-MS analysis; type: physicochemical; settings: read-out: Therm_solubility
How it was run: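 Solid (2 mg) in 1 mL PBS (pH 7.4) was sonicated, shaken for 15 h at 20 °C and centrifuged. The supernatant was diluted 1:5 in DMF and quantified by RP-UPLC-MS against a 25–125 µg/mL calibration curve. Results are at least three measurements ± SD.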

[14] = Chemical stability in pH 7.4 PBS buffer by RP-UPLC-MS analysis; type: physicochemical; how it was run: as §1

Stability [1]: Stable
Stability [2]: Stable
Structure (SMILES): CN(Cc1cnc2nc(N)nc(N)c2n1)c1ccc(C(=O)N[C@@H](CCC(=O)O)C(=O)O)cc1 [METHOTREXATE]
Activity [3]: Toxic
Activity [4]: Active

half-life at 100 µM [6]: 116 h
Stability [7]: Stable
t1/2 [8]: 16.5 h
half-life [9]: 7 h
CLint scaled [11]: 1.4 mL/min/kg
t1/2 [12]: 1.7 h
solubility thermodynamic at 15 h [13]: 400 µg/mL (≈ 741 µM)
Structure (SMILES): CN(Cc1cnc2nc(N)nc(N)c2n1)c1ccc(C(=O)N[C@@H](CCC(=O)N2CCSC2=O)C(=O)O)cc1
Activity [5]: Non-Toxic
Activity [10]: Active

Stability [14]: Unstable
Structure (SMILES): CN(Cc1cnc2nc(N)nc(N)c2n1)c1ccc(C(=O)N[C@@H](CCC(=O)O)C(=O)N2CCSC2=O)cc1
